Assay results reported in ChEMBL document CHEMBL4219235, “Novel fatty acid chain modified GLP-1 derivatives with prolonged in vivo glucose-lowering ability and balanced glucoregulatory activity” (Bioorg Med Chem, 2018).
pEC50: −log10 of the molar value. Calls of active or inactive are those of the source. The rule behind the calls is not given here.

Legend:
Mus musculus [1] = assay: Antidiabetic activity in STZ/diet-induced obese C57BL/6 mouse assessed as reduction in cumulative water intake at 25 nmol/kg, ip administered daily for 4 weeks measured daily during compound dosing relative to control; type: functional; design: scale not given: the % may be the effect or the level left
Outline: (§1)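 Male C57BL/6J DIO mice on high-fat diet were treated for 4 weeks with saline as control; LFD-fed mice (n = 6/group) were used as normal reference. Water intake, food intake and body weight were recorded daily. Terminal serum leptin and adiponectin were measured by ELISA. TC, TG, HDL, LDL, ALT and AST were measured on a clinical chemistry analyzer.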

Rattus norvegicus = assay: Antidiabetic activity in Sprague-Dawley rat assessed as time required to increase in plasma insulin level at 25 nmol/kg, ip treated 30 mins prior to glucose challenge by ELISA; type: functional
Outline: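 Male SD rats (200–250 g), fasted 12 h, n = 6/group, received 25 nmol/kg i.p. or saline 30 min before an oral glucose load (10 g/kg, set as 0 min). EDTA plasma insulin was measured by rat insulin ELISA.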

[2] = target: Glucagon-like peptide 1 receptor (Homo sapiens, UniProt P43220); assay: Agonist activity at recombinant human GLP1 receptor expressed in HEK293 cells assessed as cAMP accumulation by TR-FRET assay; type: functional, cell-based
INS1 [3] = assay: Cytoprotective activity against H2O2-induced glucolipotoxicity in rat INS-1 cells assessed as reduction in apoptosis at 10 nM after 24 hrs by Annexin-V-FITC/propidium iodide staining based flow cytometric analysis; type: functional, cell-based
Outline: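 INS-1 cells, about 5000/well, were seeded for 24 h, then exposed to glucolipotoxic medium, 50 µM H2O2 or 1 µM STZ, plus peptide at 10 nM, for 24 h. Apoptosis was analyzed by flow cytometry; triplicate, repeated three times.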

Mus musculus [4] = assay: Antidiabetic activity in STZ-induced diabetic Kunming mouse model assessed as increase in islet beta-cell area 25 nmol/kg, ip administered once daily for 3 weeks measured post last dose by hematoxylin and eosin staining based assay; type: functional, organism-based
Outline: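 STZ-diabetic mice were dosed 25 nmol/kg i.p. once daily; normal mice and saline-treated mice served as references. After 21 days the pancreas was fixed, sectioned at 5 µm and stained with H&E. Islet area was measured by manually tracing the islet perimeter; n = 6/group.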

Albumin = Albumin (Homo sapiens, UniProt P02768); assay: Binding affinity to human serum albumin after 3 hrs by LC-MS/MS analysis; design: concentration or dose not given beside the values
Outline: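 HSA was coupled to NHS-activated Sepharose (6–7 mg HSA/mL wet resin); an inactivated albumin-free resin served as control. Peptide (100 µg/mL in PBS) was incubated with each resin for 3 h at 25 °C. After centrifugation, unbound peptide in the supernatant was quantified by LC-MS/MS.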

INS1 [5] = assay: Cytoprotective activity against STZ-induced oxidative stress in rat INS-1 cells assessed as cell death at 10 to 100 nM after 24 hrs by MTT assay (reference value: 45%); type: functional
Mus musculus [6] = assay: Antidiabetic activity in STZ/diet-induced obese C57BL/6 mouse assessed as reduction in serum ALT level at 25 nmol/kg, ip administered daily for 4 weeks measured post last dose; type: functional, organism-based; outline: as §1
Mus musculus [7] = assay: Antidiabetic activity in STZ/diet-induced obese C57BL/6 mouse assessed as reduction in food intake at 25 nmol/kg, ip measured after 6 hrs relative to control; type: functional; design: scale not given: the % may be the effect or the level left
Outline: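 Acute study in fasted mice given an i.p. dose; food intake was measured at 6 h after administration.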

Sequence of Albumin (P02768 whole entry): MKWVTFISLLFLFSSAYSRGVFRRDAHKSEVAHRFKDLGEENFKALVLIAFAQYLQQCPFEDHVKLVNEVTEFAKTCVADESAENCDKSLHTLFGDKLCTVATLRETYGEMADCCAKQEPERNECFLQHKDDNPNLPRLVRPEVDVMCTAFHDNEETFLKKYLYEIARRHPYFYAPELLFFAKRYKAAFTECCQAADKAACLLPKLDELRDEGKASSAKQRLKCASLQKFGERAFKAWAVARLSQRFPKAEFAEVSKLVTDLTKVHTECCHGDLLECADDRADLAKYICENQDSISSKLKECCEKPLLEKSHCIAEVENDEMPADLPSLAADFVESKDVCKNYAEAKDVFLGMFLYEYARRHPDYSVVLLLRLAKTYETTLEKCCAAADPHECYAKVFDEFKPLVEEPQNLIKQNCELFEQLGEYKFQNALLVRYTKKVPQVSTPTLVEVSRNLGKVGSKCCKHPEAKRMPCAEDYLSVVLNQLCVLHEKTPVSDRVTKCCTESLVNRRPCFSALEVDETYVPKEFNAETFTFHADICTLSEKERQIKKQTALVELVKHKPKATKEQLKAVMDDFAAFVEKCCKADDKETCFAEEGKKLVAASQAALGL
Sequence of Glucagon-like peptide 1 receptor (P43220 whole entry): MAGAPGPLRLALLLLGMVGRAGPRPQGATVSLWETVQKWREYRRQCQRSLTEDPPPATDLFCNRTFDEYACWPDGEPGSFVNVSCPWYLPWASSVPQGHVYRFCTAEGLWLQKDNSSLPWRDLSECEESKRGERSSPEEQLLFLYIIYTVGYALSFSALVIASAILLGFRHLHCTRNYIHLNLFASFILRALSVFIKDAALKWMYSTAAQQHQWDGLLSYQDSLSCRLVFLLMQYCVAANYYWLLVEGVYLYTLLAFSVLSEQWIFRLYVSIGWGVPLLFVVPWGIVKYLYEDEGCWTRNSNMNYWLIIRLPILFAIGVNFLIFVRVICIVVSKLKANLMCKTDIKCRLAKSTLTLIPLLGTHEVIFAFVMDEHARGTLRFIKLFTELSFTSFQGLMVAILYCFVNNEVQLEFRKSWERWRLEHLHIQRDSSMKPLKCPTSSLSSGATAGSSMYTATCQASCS

Question: How did the Activity (Mus musculus [1]) turn out when CC[C@H](C)[C@H](NC(=O)[C@H](Cc1ccccc1)NC(=O)[C@H](CCC(=O)O)NC(=O)[C@H](CCCCN)NC(=O)[C@H](C)NC(=O)[C@H](C)NC(=O)[C@H](CCC(N)=O)NC(=O)CNC(=O)[C@H](CCC(=O)O)NC(=O)[C@H](CC(C)C)NC(=O)[C@H](Cc1ccc(O)cc1)NC(=O)[C@H](CO)NC(=O)[C@H](CO)NC(=O)[C@@H](NC(=O)[C@H](CC(=O)O)NC(=O)[C@H](CO)NC(=O)[C@@H](NC(=O)[C@H](Cc1ccccc1)NC(=O)[C@@H](NC(=O)CNC(=O)[C@H](CCC(=O)O)NC(=O)CNC(=O)[C@@H](N)Cc1cnc[nH]1)[C@@H](C)O)[C@@H](C)O)C(C)C)C(=O)N[C@@H](C)C(=O)N[C@@H](Cc1c[nH]c2ccccc12)C(=O)N[C@@H](CC(C)C)C(=O)N[C@H](C(=O)N[C@@H](CCCCN)C(=O)NCC(=O)N[C@@H](CCCNC(=N)N)C(=O)N[C@@H](CSC1CC(=O)N(CCCCCCCCCCCC(=O)O)C1=O)C(N)=O)C(C)C (some centres undefined) was run?
Answer: <=33.5%

Question: And the Time (Rattus norvegicus)?
Answer: 15 to 60 min

Question: And the pEC50 [2]?
Answer: 10.70

Question: What about the Activity (INS1 [3]) of the same compound?
Answer: Active

Question: And the Activity (Mus musculus [4])?
Answer: Active

Question: And the Activity (Albumin)?
Answer: 62.4%

Question: What about the Activity (INS1 [5]) of the same compound?
Answer: 21.9%

Question: What about the Activity (Mus musculus [6]) of the same compound?
Answer: Active

Question: What about the Activity (Mus musculus [7]) of the same compound?
Answer: <=34.5%
